Compound activity deposited in PubChem BioAssay by Sanford-Burnham Center for Chemical Genomics.
Only some compounds are listed: those with a hit (about 1.2% of all), similar ones and a draw of the others.
PfGluPho inh – PfG6PD (Plasmodium falciparum) enzyme inhibition; PfGluPho enzyme, NADPH resazurin-diaphorase fluorescence; inhibition, % at 20 µM; actives 0.78% (n = 350,000); AID 504690;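 active means inhibition reaching at least a set limit at 20 µM in the primary screen, cut at about 59% in these data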;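 further: 0% = DMSO wells with substrate and 100% = DMSO wells lacking glucose-6-phosphate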
G6PDH counter – inhibits Leuconostoc G6PDH, flagging false hits in G6PDH-based assays; inhibition, % at 5 µM; actives 0.12% (n = 200,000); Purified L. mesenteroides G6PDH, diaphorase/resazurin coupled fluorescence, 45 min; AID 1020; in the data active means inhibition above about 50%
Diaph act CS – diaphorase activation or chemical reduction counter-screen; Diaphorase/resazurin coupled assay, resorufin fluorescence, 16 min; stronger effect = higher value; 1 = vehicle wells, 0 = NADH-free wells; activation factor at 20 µM; actives 0.005% (n = 190,000);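 active means diaphorase activity raised at least twofold by the compound at 20 µM; inactive means activation factor below 2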
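Material: Purified diaphorase enzyme from Clostridium kluyveri | Buffer or medium: 50 mM HEPES pH 7.4 with 4.542 mM MgCl2, 0.005% Tween 20 | Times: 16 min enzyme reaction, ambient temperature | Signal: Red resorufin fluorescence at 544/590 nm excitation/emission | Measure: Increased resorufin signal from activators or reducing compounds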
HKDC1 inh – inhibitors of human hexokinase HKDC1 | Q2TB90 | actives 0.16% (n = 340,000) | AID 493160 | inhibition, % at 20 µM | recombinant HKDC1, G6PDH/diaphorase resazurin coupled fluorescence;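 active means inhibition above about 35% when tested at 20 µM, limit read from the data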;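 further: plate controls were DMSO wells with enzyme for no effect and DMSO wells lacking enzyme for full effect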
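Test system: Recombinant HKDC1 (HK5) hexokinase enzyme, produced in-house | Input: HKDC1 at 5 µg/mL | Buffer or medium: Tris pH 8.0 buffer with MgCl2, Tween-20, BSA, BME | Schedule: 90 min reaction incubation at room temperature, dark | Technique: Resazurin-to-resorufin fluorescence via G6PDH and diaphorase coupling, 525/613 nm | Controls: DMSO wells with and without enzyme mix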
Diaph inh CS – diaphorase inhibition or chemical oxidation counter-screen. diaphorase resazurin-to-resorufin fluorescence, NADH, 16 min; bacterial (C. kluyveri) enzyme, not human. inhibition, % at 20 µM. actives 0.69% (n = 190,000);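 active means primary screen inhibition at 20 µM above a set limit, cut at about 50% in these data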;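 further: plate controls were DMSO with full reaction for no effect and wells lacking NADH for full effect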
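Assay system – diaphorase enzyme from Clostridium kluyveri · Amount – diaphorase 0.14 U/mL (working solution) · Times – reaction incubation of 16 min at room temperature · Controls – No-NADH positive control and DMSO neutral control · Signal – resorufin fluorescence 544/590 nm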
PfG6PD confirm – confirmation of Plasmodium falciparum G6PD inhibitors. shares compounds with PfGluPho inh. recombinant PfGluPho, NADPH-diaphorase-resazurin fluorescence. inhibition, % at 20 µM. actives 34% (n = 2,400). AID 504753;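 active means inhibition of at least 50% at 20 µM in any single replicate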;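 further: 0% = DMSO with substrate and 100% = DMSO lacking glucose-6-phosphate substrate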
Diaph ctr 10uM – inhibits diaphorase or oxidizes, flagging false PfG6PD hits. shares compounds with PfGluPho inh. diaphorase-coupled resazurin reduction, fluorescence, NADPH 10 uM. inhibition, % at 20 µM. actives 39% (n = 820);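 active means average inhibition reaching 50% or more with the compound at 20 µM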;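 further: resorufin red fluorescence formed as diaphorase reduces resazurin using NADPH; 0% = DMSO with enzyme and 100% = DMSO without enzyme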
Diaphorase 30uM – inhibits diaphorase or oxidizes, flagging false PfG6PD hits; inhibition, % at 20 µM; actives 29% (n = 820); shares compounds with PfGluPho inh; Diaphorase/resazurin coupled assay, resorufin fluorescence, 30 uM NADPH;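 active means inhibition averaging 50% or more, tested at 20 µM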;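 further: 0% = DMSO with enzyme and 100% = DMSO wells lacking diaphorase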
Numbers without * were called inactive; . = not tested or not shown.

SMILES	PfGluPho inh	G6PDH counter	Diaph act CS	HKDC1 inh	Diaph inh CS	PfG6PD confirm	others
CN(CC(=O)Nc1ccc(Cl)c(Cl)c1)C(=O)C1CCC1	75*	.	.	-3	.	27
C/C(=N\Nc1cccc(Cl)c1)c1ccncc1	78*	0	1	1	0	33
COc1ccccc1/C=N/NC(=O)CSc1cc(C)nc2ccccc12	83*	12	.	-1	.	68*	Diaph ctr 10uM=69*;Diaphorase 30uM=53*
O=C1c2ccccc2-c2onc3ccc(NCc4ccco4)c1c23	74*	49	0.6	23	42	25
COc1cc(SSc2cc(OC)cc([N+](=O)[O-])c2N)c(N)c([N+](=O)[O-])c1	112*	.	.	2	.	100*	Diaph ctr 10uM=-27;Diaphorase 30uM=-20
COc1ccc(-c2nc3ccccc3c(=O)n2NC(=S)N(C)C)cc1	80*	0	0.8	-19	18	44
COc1ccc(N2CC(O)=C(c3nc4ccccc4s3)C2=N)c(OC)c1	64*	-29	0.9	3	13	43
COc1ccc(C=Nc2cccnc2N)cc1	9	.	.	2	.	.
CN(CC(=O)Nc1ccccc1Cl)C(=O)COC(=O)c1cc(S(=O)(=O)N(C)C)ccc1N1CCCC1	-5	.	.	3	.	.
CCOc1cc(CNc2ccc(N3CCCC3)cc2)cc(Cl)c1OC	84*	10	0.3	2	68*	63*	Diaph ctr 10uM=-4;Diaphorase 30uM=-5
CCOc1ccccc1/C=N/NC(=O)c1ccc(Cn2cc([N+](=O)[O-])cn2)o1	61*	2	0.9	-2	14	35
CCNC1=C(Cl)C(=O)c2ccccc2C1=O	-105	37	0.8	-3	22	.
CSc1nc(-c2ccco2)nn1S(=O)(=O)c1ccccc1	.	10	0.8	.	22	.
[O-]/[N+](=C\c1ccccc1)c1ccc(Br)cc1	84*	.	.	-1	.	91*	Diaph ctr 10uM=72*;Diaphorase 30uM=38
CCOc1ccccc1CNc1ccc(O)cc1	74*	17	0.6	23	45	63*	Diaph ctr 10uM=-3;Diaphorase 30uM=-4
CCc1nc2oc3cc(OC)ccc3c(=O)c2c(=O)n1-c1ccccc1	-10	0	0.9	5	10	.
CCN(CC)c1ccc(/C=C2\CCC(/C=C(/C#N)C(=O)Nc3ccccc3F)=C2N2CCOCC2)cc1	70*	.	.	18	.	-14
S=c1nc2[nH]c3ccccc3c2n[nH]1	66*	.	.	-5	.	10
Cc1cc(O)cc(C)c1Cl	23	.	.	-3	.	.
CCN(CC)C(=O)c1ccc(CS(=O)(=O)Cc2ccccc2)cc1	1	.	.	2	.	.
COc1ccc(-c2ncncc2-c2csc(C)n2)c(O)c1OC	-22	0	1	-6	1	.
COc1ccc(CCNC(=O)CN(c2ccc(OC)c(OC)c2)S(=O)(=O)c2ccccc2)cc1OC	-13	.	.	0	.	.
Cn1c(C(=O)NCCCN2CCCCCC2)cc2c(=O)n(C)c3ccccc3c21	60*	-44	0.9	5	10	-2
COc1ccc(S(=O)(=O)N(C)CC(=O)NCc2ccccn2)cc1	-2	.	.	-9	.	.
CC(=O)Nc1ccc2c(O)cc(S(=O)(=O)O)cc2c1	26	.	.	10	.	.
CCOc1ccc(N(CC(=O)N/N=C/c2cc([N+](=O)[O-])ccc2Cl)S(C)(=O)=O)cc1	87*	-4	0.9	9	8	60*	Diaph ctr 10uM=72*;Diaphorase 30uM=46
COc1ccccc1NS(=O)(=O)c1cc(NC(=O)c2ccc(Cl)nc2)ccc1N1CCCC1	72*	.	.	-4	.	50*	Diaph ctr 10uM=-3;Diaphorase 30uM=-1
O=[N+]([O-])c1ccc2c(c1N1CCCCC1)=NC1(CCCCC1)[N+]=2[O-]	23	.	.	31	.	.
CCc1sc(C(=O)Nc2nc(C)cs2)cc1C	61*	.	.	2	.	11
